These results are taken from ChEMBL document CHEMBL4680111, “Target Validation and Identification of Novel Boronate Inhibitors of the Plasmodium falciparum Proteasome” (J Med Chem, 2018).

Assay [1] is described as follows: Inhibition of Plasmodium falciparum 20S proteasome beta 2 subunit trypsin-like activity using fluorogenic peptide Ac-WLR-AMC as substrate in presence of PA28alpha incubated for 1 to 2 hrs by fluorescence microplate reader assay.
Assay [2] concerns the target T1, Proteasome subunit beta type-7 (Homo sapiens, UniProt Q99436).
T1 sequence (Q99436 whole entry): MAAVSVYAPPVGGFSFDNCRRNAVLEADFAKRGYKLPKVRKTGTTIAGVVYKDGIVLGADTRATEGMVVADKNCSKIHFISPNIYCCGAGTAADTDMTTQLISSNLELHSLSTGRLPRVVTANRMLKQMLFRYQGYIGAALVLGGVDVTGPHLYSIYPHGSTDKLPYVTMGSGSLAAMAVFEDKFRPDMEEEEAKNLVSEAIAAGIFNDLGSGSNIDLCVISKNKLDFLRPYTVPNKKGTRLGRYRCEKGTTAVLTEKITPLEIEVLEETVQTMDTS
The experiment in a line: Inhibition of human 20S constitutive proteasome beta 2 subunit trypsin-like activity using fluorogenic peptide Ac-WLR-AMC as substrate in presence of PA28alpha incubated for 1 to 2 hrs by fluorescence microplate reader assay.

Assay [3] concerns Plasmodium falciparum 3D7. The experiment in a line: Inhibition of 20S proteasome beta 5 subunit from bortezomib resistant Plasmodium falciparum 3D7 trophozoite infected erythrocytes assessed as inhibition of BMV037 probe labeling at 1 to 10 uM incubated for 1 hr by SDS-PAGE analysis. To be noted: dose 1-10 µM.
The subject of assay [4] is Plasmodium falciparum 3D7. The experiment in a line: Inhibition of 20S proteasome beta 2 subunit from bortezomib resistant Plasmodium falciparum 3D7 trophozoite infected erythrocytes assessed as inhibition of BMV037 probe labeling at 1 to 10 uM incubated for 1 hr by SDS-PAGE analysis. To be noted: dose 1-10 µM.
Assay [5] deals with T2, Proteasome component C5 (Homo sapiens) (UniProt P20618).
T2 sequence (whole entry): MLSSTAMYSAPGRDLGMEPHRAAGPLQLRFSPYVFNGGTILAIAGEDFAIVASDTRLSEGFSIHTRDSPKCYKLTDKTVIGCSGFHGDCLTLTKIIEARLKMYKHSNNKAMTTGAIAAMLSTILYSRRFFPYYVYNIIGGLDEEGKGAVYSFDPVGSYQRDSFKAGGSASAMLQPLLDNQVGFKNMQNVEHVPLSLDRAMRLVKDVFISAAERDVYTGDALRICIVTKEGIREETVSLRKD
The experiment in a line: Inhibition of human 20S constitutive proteasome beta 1 subunit assessed as inhibition of BMV037 probe labeling at 1 to 10 uM incubated for 1 hr by SDS-PAGE analysis. The settings on record: dose 1-10 µM. Put shortly: (§1)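 Purified human constitutive 20S (20 nM) was treated with compound at 37°C for 1 h, then labelled with 10 µM BMV037 at 37°C for 2 h. Samples were run on 10% Bis-Tris gel with MOPS buffer, and active subunits were detected by Cy5 fluorescence scan.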

Assay [6] has as its target T3, Proteasome Macropain subunit MB1 (Homo sapiens) (UniProt P28074).
T3 sequence (whole entry): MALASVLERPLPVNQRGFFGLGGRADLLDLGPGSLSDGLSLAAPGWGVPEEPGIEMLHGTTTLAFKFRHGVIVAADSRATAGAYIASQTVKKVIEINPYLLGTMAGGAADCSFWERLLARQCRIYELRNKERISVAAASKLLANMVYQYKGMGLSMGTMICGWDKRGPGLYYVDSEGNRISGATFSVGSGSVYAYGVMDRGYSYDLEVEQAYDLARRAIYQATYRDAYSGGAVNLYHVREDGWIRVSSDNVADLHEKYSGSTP
Description: Inhibition of human 20S constitutive proteasome beta 5 subunit assessed as inhibition of BMV037 probe labeling at 1 to 10 uM incubated for 1 hr by SDS-PAGE analysis. The settings on record: dose 1-10 µM. Put shortly: as §1

The target in assay [7] is T4, Proteasome subunit beta type-9 (Homo sapiens) (UniProt P28065).
T4 sequence (whole entry): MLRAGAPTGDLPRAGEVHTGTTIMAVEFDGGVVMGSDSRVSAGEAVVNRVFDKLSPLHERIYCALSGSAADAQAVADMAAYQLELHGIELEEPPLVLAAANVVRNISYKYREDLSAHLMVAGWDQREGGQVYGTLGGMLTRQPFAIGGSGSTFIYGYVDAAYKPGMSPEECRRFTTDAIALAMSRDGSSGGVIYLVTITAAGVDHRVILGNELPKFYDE
The experiment in a line: Inhibition of human 20S immunoproteasome beta 1 subunit assessed as inhibition of BMV037 probe labeling at 1 to 10 uM incubated for 1 hr by SDS-PAGE analysis. The settings on record: dose 1-10 µM. Put shortly:
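Purified human immuno-20S (20 nM) was incubated with compound at 37°C for 1 h, then labelled with 10 µM BMV037 at 37°C for 2 h. Samples were run on 4-12% Bis-Tris gel with MES buffer, and active subunits were visualised by Cy5 fluorescence.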

Assay [8] concerns the target T2, Proteasome component C5 (Homo sapiens). Description: Inhibition of human 20S constitutive proteasome beta 1 subunit assessed as inhibition of BMV037 probe labeling at 1 uM incubated for 1 hr by SDS-PAGE analysis. Put shortly:
as §1

For assay [9], the target named is T3, Proteasome Macropain subunit MB1 (Homo sapiens). The experiment in a line: Inhibition of human 20S constitutive proteasome beta 5 subunit assessed as inhibition of BMV037 probe labeling at 1 uM incubated for 1 hr by SDS-PAGE analysis. Put shortly:
as §1

The subject of assay [10] is Plasmodium falciparum 3D7. The experiment in a line: Inhibition of 20S proteasome beta 2 subunit in bortezomib-resistant Plasmodium falciparum 3D7 assessed as inhibition of BMV037 probe labeling at 1 to 10 uM incubated for 1 hr by SDS-PAGE analysis. The settings on record: dose 1-10 µM.
Assay [11] concerns the target T5, Proteasome Macropain subunit MB1 (Homo sapiens, UniProt P28074).
T5 sequence (P28074 whole entry): T3 sequence (whole entry)
Description: Binding affinity to human 20S constitutive proteasome beta 5 subunit assessed as equilibrium constant using fluorogenic peptide Ac-WLA-AMC as substrate in presence of PA28alpha by fluorescence based microplate reader assay.

Assay [12] in a line: Binding affinity to Plasmodium falciparum 20S proteasome beta 5 subunit assessed as equilibrium constant using fluorogenic peptide Ac-WLA-AMC as substrate in presence of PA28alpha by fluorescence based microplate reader assay.
Assay [13] in a line: Binding affinity to Plasmodium falciparum 20S proteasome beta 2 subunit assessed as equilibrium constant using fluorogenic peptide Ac-WLR-AMC as substrate in presence of PA28alpha by fluorescence based microplate reader assay.
In assay [14] the target is T3, Proteasome Macropain subunit MB1 (Homo sapiens). The experiment in a line: Binding affinity to human 20S constitutive proteasome beta 5 subunit assessed as half-life using fluorogenic peptide Ac-WLA-AMC as substrate in presence of PA28alpha by fluorescence based microplate reader assay.
Assay [15] relates to Plasmodium falciparum. Description: Binding affinity to Plasmodium falciparum 20S proteasome beta 2 subunit assessed as half-life using fluorogenic peptide Ac-WLR-AMC as substrate in presence of PA28alpha by fluorescence based microplate reader assay.
Assay [16] relates to Plasmodium falciparum. The experiment in a line: Synergistic antiplasmodial activity against DHA-resistant and sorbitol synchronized ring stage forms of Plasmodium falciparum Cam3.II^R539T expressing K13 mutant assessed as reduction in parasitemia incubated for 3 hrs in presence of DHA by pulse exposure based Syto-61 staining dye based flow cytometry analysis. It is filed as functional, organism-based. Background: A flow cytometer gives signals particle by particle.

Assay [17] concerns the target T3, Proteasome Macropain subunit MB1 (Homo sapiens). The experiment in a line: Inhibition of human 20S constitutive proteasome beta 5 subunit assessed as inhibition of BMV037 probe labeling at 10 uM incubated for 1 hr by SDS-PAGE analysis. Put shortly:
as §1

The structures appear in SMILES notation. Activity calls are given as the source filed them. The rule behind the calls is not given here.

Regarding `Cc1ccc(S(=O)(=O)N[C@@H](CC(=O)NCC(C)(C)C)C(=O)N[C@@H](Cc2ccccc2)C(=O)N[C@@H](CC(C)C)B(O)O)cc1`, the IC50 in [1] is 70 nM; in [2], 440 nM. The inhibition result in assay [3], in assay [4], in [5], in assay [6], in assay [7] and in assay [10] was “Active” throughout. In addition, the inhibition entry in assay [8] and in assay [9] was “inactive” throughout.

For `CC(C)C[C@H](NC(=O)[C@H](Cc1ccccc1)NC(=O)Cc1ccc(O)cc1)B(O)O`, the IC50 in assay [1] was found to be 60 nM; in [2] it was 680 nM. For the same molecule, the Ki in assay [11] was found to be 0.13 nM; in assay [12], 4.3 nM; in [13], 6.4 nM. Also, the T1/2 in assay [14] is 1.77 h; in the assay on Plasmodium falciparum [15] it was 1.08 h. In the assay with Plasmodium falciparum [16], the outcome was Active. Further, the inhibition result in [4], in assay [5], in assay [6], in assay [7] and in [10] was “Active” throughout.

As to `CC(=O)N1CCC[C@@H]1C(=O)N[C@@H](C)C(=O)N[C@@H](Cc1ccccc1)B(O)O`, the IC50 in [1] and in assay [2] was over 10000 nM throughout. Further, in the assay on Plasmodium falciparum [16], the result was Active. Besides, the inhibition result in assay [3] was “Active”. Further, the inhibition entry in [17] was “inactive”.

In general, IC50 refers to the concentration needed to halve the response being measured. As usually defined, the Ki is a dissociation constant, usually derived from enzyme kinetics or from competition with a known ligand.
